Source: ChEMBL document CHEMBL1122806 (J Med Chem, 1984)
One block for each compound: values may come before it. Square brackets hold non-standard residues; d marks the D form. Peptide text beside a SMILES is read from it. Sta = CC(C)C[C@H](N)[C@@H](O)CC(=O)O

Columns and labels:
Aminopeptidase N [1] = target: T1, Aminopeptidase N (Sus scrofa, UniProt P15145); assay: Compound was evaluated for the inhibition of Aminopeptidase M (AP-M) and the inhibition constant was determined after preincubating the enzyme and inhibitor
T1 sequence (P15145 whole entry): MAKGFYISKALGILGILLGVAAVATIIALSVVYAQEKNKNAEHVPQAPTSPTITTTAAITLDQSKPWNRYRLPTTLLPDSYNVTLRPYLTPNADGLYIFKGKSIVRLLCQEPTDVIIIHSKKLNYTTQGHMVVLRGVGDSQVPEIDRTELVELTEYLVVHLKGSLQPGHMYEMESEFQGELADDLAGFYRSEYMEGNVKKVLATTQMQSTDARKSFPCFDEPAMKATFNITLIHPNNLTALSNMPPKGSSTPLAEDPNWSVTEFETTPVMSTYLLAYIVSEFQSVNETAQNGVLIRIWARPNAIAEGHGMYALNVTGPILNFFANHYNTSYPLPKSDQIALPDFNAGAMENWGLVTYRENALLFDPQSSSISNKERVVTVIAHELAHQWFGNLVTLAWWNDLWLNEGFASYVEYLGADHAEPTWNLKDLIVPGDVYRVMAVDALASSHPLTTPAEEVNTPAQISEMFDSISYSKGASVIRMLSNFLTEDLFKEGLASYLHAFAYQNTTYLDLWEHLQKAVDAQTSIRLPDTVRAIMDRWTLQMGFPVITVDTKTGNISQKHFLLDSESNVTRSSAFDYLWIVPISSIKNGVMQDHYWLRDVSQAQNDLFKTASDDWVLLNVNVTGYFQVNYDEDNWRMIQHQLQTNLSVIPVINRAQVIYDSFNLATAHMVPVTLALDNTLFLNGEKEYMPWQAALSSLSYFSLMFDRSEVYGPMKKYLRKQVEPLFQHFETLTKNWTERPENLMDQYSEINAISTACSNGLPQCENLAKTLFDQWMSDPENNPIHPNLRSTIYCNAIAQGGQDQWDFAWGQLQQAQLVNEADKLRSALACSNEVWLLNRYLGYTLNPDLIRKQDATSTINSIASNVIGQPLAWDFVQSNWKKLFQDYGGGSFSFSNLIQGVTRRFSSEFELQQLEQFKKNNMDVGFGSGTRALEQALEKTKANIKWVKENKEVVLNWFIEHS
How it was run: (§1)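 Initial rates came from reactions started by adding enzyme to substrate plus inhibitor. Final steady-state rates came after 15-20 min enzyme-inhibitor preincubation, with substrate added to start. Reaction velocities were analysed by Lineweaver-Burk plots.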

[2] = target: Cytosol aminopeptidase (Sus scrofa) (UniProt P28839); assay: Compound was evaluated for the inhibition of Leucine aminopeptidase from porcine kidney and the inhibition constant (Ka) was determined which is the apparent Km in the presence of tripeptide after preincubating the enzyme and inhibitor
Cytosol aminopeptidase (Sus scrofa), sequence (P28839 whole entry, looked up): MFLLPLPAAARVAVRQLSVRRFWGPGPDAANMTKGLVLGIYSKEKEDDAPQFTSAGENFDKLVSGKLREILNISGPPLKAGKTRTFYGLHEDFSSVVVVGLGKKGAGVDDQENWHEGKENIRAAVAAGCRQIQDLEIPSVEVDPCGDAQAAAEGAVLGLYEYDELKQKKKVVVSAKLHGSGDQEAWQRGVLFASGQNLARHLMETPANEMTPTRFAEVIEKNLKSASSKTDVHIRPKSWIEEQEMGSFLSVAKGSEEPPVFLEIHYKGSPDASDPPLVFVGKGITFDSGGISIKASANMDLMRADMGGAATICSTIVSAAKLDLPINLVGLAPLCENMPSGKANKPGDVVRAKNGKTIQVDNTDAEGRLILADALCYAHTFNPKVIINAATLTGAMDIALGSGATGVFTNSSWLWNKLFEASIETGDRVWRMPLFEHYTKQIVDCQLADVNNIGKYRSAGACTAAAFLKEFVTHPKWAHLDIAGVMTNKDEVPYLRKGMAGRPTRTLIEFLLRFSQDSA

Aminopeptidase N [3] = target: T1, Aminopeptidase N; assay: Effect of inhibitor structure on the slow binding inhibition of aminopeptidase M was determined and Ki* was reported which is obtained by the equation Ki[k4/(k3 + k4)]; how it was run: as §1
Aminopeptidase N [4] = target: T1, Aminopeptidase N; assay: Effect of inhibitor structure on the slow binding inhibition of aminopeptidase M was determined and the Ki was reported which is = k2/k1; how it was run: as §1
Aminopeptidase N [5] = target: T1, Aminopeptidase N; assay: Compound was evaluated for the inhibition of Aminopeptidase M (AP-M) from porcine kidney and the inhibition constant was determined after preincubating the enzyme and inhibitor; how it was run: as §1
Aminopeptidase N [6] = target: T1, Aminopeptidase N; assay: Effect of inhibitor structure on the slow binding inhibition of Aminopeptidase M from porcine kidney was determined and the Ki was reported which is = k2/k1; how it was run: as §1
Aminopeptidase N [7] = target: T1, Aminopeptidase N; assay: Effect of inhibitor structure on the slow binding inhibition of Aminopeptidase M from porcine kidney was determined and Ki was reported which is obtained by the equation Ki[k4/(k3 + k4)]; how it was run: as §1

- Ka [2]: 0.0057
Structure (SMILES): CC(C)C[C@H](N)[C@@H](O)CC(=O)N[C@H](C(=O)N[C@H](C(=O)N[C@@H](CC(=O)O)C(=O)O)C(C)C)C(C)C (H-[Sta]VVD-OH)

- Ki (Aminopeptidase N [1]): 25 µM
Structure (SMILES): CC(C)C[C@@H](N)CC(=O)N[C@H](C(=O)N[C@H](C(=O)N[C@@H](CC(=O)O)C(=O)O)C(C)C)C(C)C

- Ki (Aminopeptidase N [3]): 0.9 µM
- Ki (Aminopeptidase N [1]): 0.94 µM
- Ki (Aminopeptidase N [4]): 40 µM
Structure (SMILES): CC(C)CC(N)C(O)C(=O)NC(C(=O)NC(CC(=O)O)C(=O)O)C(C)C (stereo unspecified)

The next lines start with the compound.

Structure (SMILES): CC(C)CCNC(=O)[C@@H](NC(=O)[C@@H](NC(=O)[C@H](O)[C@@H](N)CC(C)C)C(C)C)C(C)C
- Ki (Aminopeptidase N [1]): 0.18 µM

Structure (SMILES): CC(C)C[C@H](NC(=O)[C@@H](O)[C@H](N)CC(C)C)C(=O)O
- Ki (Aminopeptidase N [1]): 11.8 µM

Structure (SMILES): CC(C)CCNC(=O)[C@@H](NC(=O)[C@@H](NC(=O)C[C@H](O)[C@@H](N)CC(C)C)C(C)C)C(C)C
- Ki (Aminopeptidase N [5]): 1000 µM

Structure (SMILES): CC(C)CCNC(=O)[C@H](O)[C@@H](N)Cc1ccccc1
- Ki (Aminopeptidase N [5]): 16.3 µM
- Ki (Aminopeptidase N [6]): 16 µM
- Ki (Aminopeptidase N [7]): 16 µM
